Reference: ChEMBL document CHEMBL1629492 (Eur J Med Chem, 2010)

How the values were obtained:
[1] = biological target: T1, Alpha-1D adrenergic receptor (Homo sapiens, UniProt P25100); experiment: Displacement of [3H]prazosin from human Alpha-1D adrenoceptor expressed in CHO cells; format: cell-based
T1 sequence (P25100 whole entry): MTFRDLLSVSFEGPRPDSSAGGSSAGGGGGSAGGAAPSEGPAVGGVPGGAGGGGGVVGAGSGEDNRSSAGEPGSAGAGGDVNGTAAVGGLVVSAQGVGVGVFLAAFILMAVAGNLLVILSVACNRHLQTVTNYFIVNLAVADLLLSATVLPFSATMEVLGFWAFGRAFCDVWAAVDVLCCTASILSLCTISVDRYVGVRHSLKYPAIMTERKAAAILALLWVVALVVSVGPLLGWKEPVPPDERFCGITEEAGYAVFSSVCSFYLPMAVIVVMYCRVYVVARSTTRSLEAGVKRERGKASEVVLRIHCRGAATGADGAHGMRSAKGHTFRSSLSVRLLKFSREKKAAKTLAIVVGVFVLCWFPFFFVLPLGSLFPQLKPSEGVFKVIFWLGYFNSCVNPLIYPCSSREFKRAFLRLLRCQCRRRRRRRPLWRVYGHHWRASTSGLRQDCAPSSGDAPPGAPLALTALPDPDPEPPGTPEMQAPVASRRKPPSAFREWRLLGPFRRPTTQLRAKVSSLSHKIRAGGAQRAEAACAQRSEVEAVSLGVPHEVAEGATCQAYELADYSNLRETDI
Procedure, shortened: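 Membranes ([…], as printed) from CHO cells stably expressing the cloned human α1d subtype were incubated with 0.1–0.4 nM [³H]prazosin and competing drug (1 pM upward) in 50 mM Tris-HCl, pH 7.4, for 30 min at 25 °C. Phentolamine defined non-specific binding. IC50 was converted to Ki by Cheng–Prusoff. Reported as pKi from 2–3 triplicate experiments.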

[2] = Selectivity ratio of Ki for human alpha1A adrenoceptor to Ki for human Alpha-1D adrenoceptor
Procedure, shortened: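 Subtype selectivity is the antilog of the difference between pKi values, from [³H]prazosin displacement (0.1–0.4 nM, 30 min, 25 °C, pH 7.4) at cloned human α1a, α1b and α1d receptors in CHO membranes. Ki values came from IC50 via Cheng–Prusoff.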

[3] = biological target: T2, Alpha-1B adrenergic receptor (Rattus norvegicus) (UniProt P15823); experiment: Antagonist activity at Alpha-1B adrenoceptor in Wistar rat spleen assessed as phenylephrine induced contractions after 30 mins; format: functional, tissue-based
T2 sequence (whole entry): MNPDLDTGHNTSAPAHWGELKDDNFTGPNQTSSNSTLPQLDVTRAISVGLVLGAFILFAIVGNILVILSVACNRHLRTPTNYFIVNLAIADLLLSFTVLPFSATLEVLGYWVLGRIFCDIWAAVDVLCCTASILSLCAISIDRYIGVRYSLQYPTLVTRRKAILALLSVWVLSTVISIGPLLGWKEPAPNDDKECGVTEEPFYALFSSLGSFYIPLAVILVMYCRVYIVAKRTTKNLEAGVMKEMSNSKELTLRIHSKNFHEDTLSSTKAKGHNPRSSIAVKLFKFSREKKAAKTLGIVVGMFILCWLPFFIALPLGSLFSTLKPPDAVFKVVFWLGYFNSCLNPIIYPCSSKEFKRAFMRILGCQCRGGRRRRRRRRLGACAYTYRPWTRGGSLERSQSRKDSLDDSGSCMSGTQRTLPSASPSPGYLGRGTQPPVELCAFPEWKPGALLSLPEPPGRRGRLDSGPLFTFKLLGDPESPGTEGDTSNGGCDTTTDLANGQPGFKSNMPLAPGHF
Procedure, shortened: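 Spleen strips from male Wistar rats (275–300 g) were set up in a 20 mL bath of physiological salt solution (pH 7.4, 37 °C, 95% O2/5% CO2) under 1 g tension and equilibrated 2 h. Two cumulative phenylephrine curves were run, each followed by 30 min washing, then 30 min incubation with vehicle or antagonist before a third curve. Values are Schild pA2, or pKB where slopes were nonparallel; 4–6 experiments.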

Rattus norvegicus [4] = species: Rattus norvegicus; experiment: Selectivity ratio of Ki for alpha1D adrenoceptor in Wistar rat thoracic aorta to Ki for Alpha-1B adrenoceptor in Wistar rat spleen; format: tissue-based
Rattus norvegicus [5] = species: Rattus norvegicus; experiment: Selectivity ratio of EC50 for alpha1A adrenoceptor in Wistar rat vas deferens to EC50 for Alpha-1B adrenoceptor in Wistar rat spleen; format: tissue-based
Rattus norvegicus [6] = species: Rattus norvegicus; experiment: Selectivity ratio of EC50 for alpha1A adrenoceptor in Wistar rat vas deferens to EC50 for Alpha-1D adrenoceptor in Wistar rat thoracic aorta; format: tissue-based
[7] = biological target: T3, Alpha-1A adrenergic receptor (Rattus norvegicus, UniProt P43140); experiment: Antagonist activity at alpha1A adrenoceptor in Wistar rat vas deferens assessed as noradrenaline induced contractions after 30 mins; format: functional, tissue-based; details: read-out: pA2 (converted)
T3 sequence (P43140 whole entry): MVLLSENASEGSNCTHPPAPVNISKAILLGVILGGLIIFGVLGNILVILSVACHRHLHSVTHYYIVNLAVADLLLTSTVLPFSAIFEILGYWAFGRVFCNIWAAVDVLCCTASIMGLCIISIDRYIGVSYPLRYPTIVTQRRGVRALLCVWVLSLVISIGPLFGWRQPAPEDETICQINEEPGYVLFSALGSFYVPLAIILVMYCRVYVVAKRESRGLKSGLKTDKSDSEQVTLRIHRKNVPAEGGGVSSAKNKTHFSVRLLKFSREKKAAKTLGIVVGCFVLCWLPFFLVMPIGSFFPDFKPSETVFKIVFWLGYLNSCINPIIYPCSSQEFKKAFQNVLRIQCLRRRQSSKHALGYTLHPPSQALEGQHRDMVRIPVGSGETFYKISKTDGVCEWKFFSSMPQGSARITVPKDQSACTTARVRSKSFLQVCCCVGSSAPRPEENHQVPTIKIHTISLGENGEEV
Procedure, shortened: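 Prostatic portions (2 cm) of vas deferens from male Wistar rats (275–300 g) were held under 0.35 g tension in Tyrode solution at 37 °C with cocaine present. Tissues were equilibrated 45 min, primed twice with noradrenaline, then given a cumulative isotonic noradrenaline curve.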

[8] = biological target: T4, Alpha-1D adrenergic receptor (Rattus norvegicus, UniProt P23944); experiment: Antagonist activity at Alpha-1D adrenoceptor in Wistar rat thoracic aorta assessed as noradrenaline induced contractions after 30 mins
T4 sequence (P23944 whole entry): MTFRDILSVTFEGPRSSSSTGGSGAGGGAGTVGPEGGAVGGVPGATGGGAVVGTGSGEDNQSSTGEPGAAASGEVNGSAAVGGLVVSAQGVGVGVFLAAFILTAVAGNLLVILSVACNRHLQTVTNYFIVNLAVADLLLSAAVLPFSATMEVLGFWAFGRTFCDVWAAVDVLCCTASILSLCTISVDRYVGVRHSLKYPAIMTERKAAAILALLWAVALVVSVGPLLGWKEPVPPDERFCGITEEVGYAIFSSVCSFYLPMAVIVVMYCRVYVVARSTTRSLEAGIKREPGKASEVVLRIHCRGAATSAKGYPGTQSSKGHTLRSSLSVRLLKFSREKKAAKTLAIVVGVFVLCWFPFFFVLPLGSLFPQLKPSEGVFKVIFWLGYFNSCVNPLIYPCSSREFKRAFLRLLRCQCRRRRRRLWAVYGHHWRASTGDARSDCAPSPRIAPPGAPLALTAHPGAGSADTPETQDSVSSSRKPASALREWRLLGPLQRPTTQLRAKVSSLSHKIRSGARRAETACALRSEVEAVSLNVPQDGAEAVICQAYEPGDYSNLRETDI

Row | SMILES | Ki [1] [nM] | Ki ratio [2] | pKb [3] | Selectivity ratio (Rattus norvegicus [4]) | Selectivity ratio (Rattus norvegicus [5]) | Selectivity ratio (Rattus norvegicus [6]) | Kb [7] [nM] | Kb [8] [nM]
1 | COc1ccc(C[C@@H](C)NCCOc2ccccc2OCc2ccccc2)cc1S(N)(=O)=O | 0.324 | 0.9 | 8.57 | 4 | 12 | 3 | – | –
2 | COc1ccc(C[C@@H](C)NCCOc2ccccc2OCC(F)(F)F)cc1S(N)(=O)=O | 0.955 | 2 | – | 1 | 4 | 4 | 0.263 | 0.955
3 | COc1ccc(C[C@@H](C)NC[C@@H]2Oc3ccccc3O[C@@H]2C)cc1S(N)(=O)=O | 15.5 | 1 | 7.76 | 0.8 | 1 | 1 | 16.2 | 21.4
4 | COc1ccc(C[C@@H](C)NCCOc2ccccc2OC(C)C)cc1S(N)(=O)=O | 0.245 | 0.7 | 8.81 | 3 | 7 | 2 | – | 0.501
5 | COc1ccc(C[C@@H](C)NC[C@H]2Oc3ccccc3O[C@H]2C)cc1S(N)(=O)=O | 17.4 | 0.9 | – | 0.5 | 1 | 2 | 30.2 | 60.3
